# Experimental data from the RNAGym collection of RNA variant scans (doi:10.1002/anie.201605470).
# B1: Osa-1-4 twister ribozyme (parent)
# chain: CCGCCUAACACUGCCAAUGCCGGUCCCAAGCCCGGAUAAAAGUGGAGGGGGCGG
# Variants of: B1
# Test: self-cleavage, relative activity (ratio to wild type); higher = more cleavage; co-transcriptional
# Procedure, shortened: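 Values are relative activity: the fraction cleaved, normalised to wild type. A doped DNA template for a 54-nucleotide twister ribozyme from Oryza sativa had 97 % wild-type base and 1 % of each other base at the 48 positions downstream of the cleavage site. The RNA was transcribed in vitro for 2 h at 37 °C so that it could cleave itself co-transcriptionally, then sequenced deeply, with cleavage status scored from the presence or absence of upstream sequence in reads.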
row,Variant,self-cleavage
1,C11G G42A,0.75
2,C11G G42C,0.76
3,C11G G42U,0.61
4,C11G G44A,0.17
5,C11G G44C,0.11
6,C11G G44U,0.09
7,C11G G45A,0.05
8,C11G G45C,0.04
9,C11G G45U,0.06
10,C11G G47A,0.04
11,C11G G47C,0.04
12,C11G G47U,0.04
13,C11G G48A,0.03
14,C11G G48C,0.03
15,C11G G48U,0.03
16,C11G G49A,0.05
17,C11G G49C,0.03
18,C11G G49U,0.05
19,C11G G50A,0.11
20,C11G G50C,0.15
21,C11G G50U,0.42
22,C11G G51A,0.07
23,C11G G51C,0.03
24,C11G G51U,0.05

row,Variant,self-cleavage
1,C11G G53A,0.17
2,C11G G53C,0.04
3,C11G G53U,0.07
4,C11G G54A,0.3
5,C11G G54C,0.32
6,C11G G54U,0.36
7,C11G U12A,0.15
8,C11G U12C,0.08
9,C11G U12G,0.08
10,C11G U18A,0.52
11,C11G U18C,0.24
12,C11G U18G,0.54
13,C11G U24A,0.04
14,C11G U24C,0.04
15,C11G U24G,0.04
16,C11G U37A,0.38
17,C11G U37C,0.69
18,C11G U37G,0.71
19,C11G U43A,0.15
20,C11G U43C,0.08
21,C11G U43G,0.05
22,C11U,0.94
23,C11U C9A,0.26
24,C11U C9G,0.36

row,Variant,self-cleavage
1,C11U C9U,0.65
2,C11U C14A,0.07
3,C11U C14G,0.09
4,C11U C14U,0.17
5,C11U C15A,0.21
6,C11U C15G,0.19
7,C11U C15U,0.13
8,C11U C20A,0.71
9,C11U C20G,0.09
10,C11U C20U,0.78
11,C11U C21A,0.29
12,C11U C21G,0.11
13,C11U C21U,0.91
14,C11U C25A,0.08
15,C11U C25G,0.05
16,C11U C25U,0.52
17,C11U C26A,0.05
18,C11U C26G,0.08
19,C11U C26U,0.6
20,C11U C27A,0.14
21,C11U C27G,0.06
22,C11U C27U,0.12
23,C11U C31A,0.03
24,C11U C31G,0.06

row,Variant,self-cleavage
1,C11U C31U,0.37
2,C11U C32A,0.06
3,C11U C32G,0.08
4,C11U C32U,0.07
5,C11U C33A,0.07
6,C11U C33G,0.06
7,C11U C33U,0.51
8,C11U C52A,0.83
9,C11U C52G,0.81
10,C11U C52U,0.98
11,C11U G13A,0.05
12,C11U G13C,0.04
13,C11U G13U,0.04
14,C11U G19A,0.23
15,C11U G19C,0.07
16,C11U G19U,0.1
17,C11U G22A,0.59
18,C11U G22C,0.04
19,C11U G22U,0.22
20,C11U G23A,0.1
21,C11U G23C,0.04
22,C11U G23U,0.05
23,C11U G30A,0.04
24,C11U G30C,0.05

row,Variant,self-cleavage
1,C11U G30U,0.03
2,C11U G34A,0.39
3,C11U G34C,0.08
4,C11U G34U,0.19
5,C11U G35A,0.65
6,C11U G35C,0.18
7,C11U G35U,0.69
8,C11U G42A,0.93
9,C11U G42C,0.85
10,C11U G42U,0.47
11,C11U G44A,0.8
12,C11U G44C,0.84
13,C11U G44U,0.67
14,C11U G45A,0.09
15,C11U G45C,0.06
16,C11U G45U,0.09
17,C11U G47A,0.09
18,C11U G47C,0.07
19,C11U G47U,0.07
20,C11U G48A,0.07
21,C11U G48C,0.06
22,C11U G48U,0.05
23,C11U G49A,0.09
24,C11U G49C,0.08

row,Variant,self-cleavage
1,C11U G49U,0.09
2,C11U G50A,0.44
3,C11U G50C,0.72
4,C11U G50U,0.88
5,C11U G51A,0.34
6,C11U G51C,0.05
7,C11U G51U,0.12
8,C11U G53A,0.62
9,C11U G53C,0.07
10,C11U G53U,0.14
11,C11U G54A,0.78
12,C11U G54C,0.8
13,C11U G54U,0.79
14,C11U U12A,0.6
15,C11U U12C,0.47
16,C11U U12G,0.37
17,C11U U18A,0.85
18,C11U U18C,0.71
19,C11U U18G,0.7
20,C11U U24A,0.06
21,C11U U24C,0.1
22,C11U U24G,0.06
23,C11U U37A,0.62
24,C11U U37C,1.02

row,Variant,self-cleavage
1,C11U U37G,0.94
2,C11U U43A,0.62
3,C11U U43C,0.26
4,C11U U43G,0.2
5,U12A,0.99
6,U12A U18A,0.91
7,U12A U18C,0.76
8,U12A U18G,0.76
9,U12A U24A,0.07
10,U12A U24C,0.08
11,U12A U24G,0.03
12,U12A U37A,0.71
13,U12A U37C,1
14,U12A U37G,1
15,U12A U43A,0.13
16,U12A U43C,0.11
17,U12A U43G,0.09
18,U12C,0.66
19,U12C U18A,0.46
20,U12C U18C,0.38
21,U12C U18G,0.61
22,U12C U24A,0.05
23,U12C U24C,0.06
